From PubChem BioAssay AID624016 (Broad Institute, 2012)
Calls of active or inactive are those of the source.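 Rule for the calls: active = fitted curve reaching 35% inhibition at both 405 and 600 nm absorbance, in duplicate, within twice the top valid dose; inactive = the rest, including signal rising instead of falling.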

Legend:
[1] = bacterial growth inhibition with EDDHA chelator – absorbance 405 nm, dry powder, set 4, dose response (AID 624016); settings: P. aeruginosa + EDDHA, pyoverdine absorbance 405 nm, 24-30 h
Outline: (§1)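 test system = P. aeruginosa ATCC 15692 cells | schedule = 24-30 h exposure at 37 °C | measured by = absorbance 405 nm, pyoverdine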

[2] = test system: P. aeruginosa + EDDHA, pyoverdine absorbance 405 nm, 24-30 h; assay: as above
Outline: as §1

Structure (SMILES) | activity change, negative = inhibition ([1]; at 50 µM (top of the series)) | further results
CCCCC(C#N)c1ccc(Cl)cc1 (configuration not stated) | -0.817% (inactive) | 
N#CC(c1ccc(F)cc1)c1ccc(C(F)(F)F)c(Cl)n1 (configuration not stated) | -4.12% (inactive) | 
Cc1ccc(C(C#N)c2ccccc2OC(F)(F)F)nc1C#N (configuration not stated) |  | activity change, negative = inhibition ([1]; at 16 µM (top of the series)): -24.9% (inactive)
N#Cc1cccc(C(C#N)c2ccc(Cl)cc2F)n1 (configuration not stated) | -15.5% (inactive) | 
N#CC(c1ccc(Cl)cc1)c1ccc(C(F)(F)F)c(Cl)n1 (configuration not stated) | 20.6% (inactive) | 
CCCCC(C#N)c1ccc(F)cc1 (configuration not stated) | -0.303% (inactive) | 
CCCC(C#N)c1ccc(Cl)cc1 (configuration not stated) | -8.71% (inactive) | 
N#Cc1ccc(C(C#N)c2ccc(Cl)cc2Cl)nc1 (configuration not stated) | -0.009% (inactive) | 
N#CC(c1ccc(C(F)(F)F)c(Cl)n1)c1ccc(Cl)cc1Cl (configuration not stated) | 15.9% (inactive) | 
N#CC(c1ccc(Cl)cc1)c1cccc(C(F)(F)F)n1 (configuration not stated) |  | AC35 [2]: 8.64 µM
N#CC(c1ccc(C(F)(F)F)c(Cl)n1)c1ccccc1OC(F)(F)F (configuration not stated) | -6.71% (inactive) | 
N#CC(c1ccc(C(F)(F)F)cc1)c1cccc(C(F)(F)F)n1 (configuration not stated) |  | AC35 [2]: > 50 µM (inactive)
CC(C)CC(C#N)c1ccc(Cl)cc1 (configuration not stated) | -16.3% (inactive) | 
N#CC(c1cccc(Cl)n1)c1ccc(Cl)cc1F (configuration not stated) |  | AC35 [2]: 22.3 µM
N#CC(c1ccc(Cl)cc1)c1ccc(C(F)(F)F)cn1 (configuration not stated) | 3.24% (inactive) | 
CCCCC(C#N)c1ccc(C(F)(F)F)cc1 (configuration not stated) | -3.25% (inactive) | 
N#CC(c1ccc(F)cc1)c1cccc(C(F)(F)F)n1 (configuration not stated) |  | AC35 [2]: 28.9 µM
N#CC(c1cccc(C(F)(F)F)n1)c1ccc(Cl)cc1F (configuration not stated) |  | AC35 [2]: 15 µM
N#CC(c1ccc(C(F)(F)F)cc1)c1ccc(C(F)(F)F)c(Cl)n1 (configuration not stated) | 2.24% (inactive) | 
N#CC(c1ccc(C(F)(F)F)cc1)c1cccc(Cl)n1 (configuration not stated) | -4.32% (inactive) | 
CCCCC(C#N)c1ccc(Cl)cc1Cl (configuration not stated) | -5.19% (inactive) | 
N#CC(c1ccc(Cl)cc1Cl)c1ncccc1Cl (configuration not stated) | 1.29% (inactive) | 
CCCCC(C#N)c1ccc(Cl)cc1F (configuration not stated) | 5.25% (inactive) | 
N#CC(c1ccc(Cl)cc1)c1ncccc1Cl (configuration not stated) |  | AC35 [2]: 10.7 µM
N#CC(c1cccc(C(F)(F)F)n1)c1ccccc1OC(F)(F)F (configuration not stated) | -7.92% (inactive) | 
CC(C#N)(c1ccc(Cl)cc1)c1ccc(C(F)(F)F)cn1 (configuration not stated) | -4.71% (inactive) | 
CCCCC(C#N)c1ccccc1OC(F)(F)F (configuration not stated) | -2.91% (inactive) | 
